Data from ChEMBL document CHEMBL3232879, “4,5,6,7-Tetrahydro-isoxazolo-[4,5-c]-pyridines as a new class of cytotoxic Hsp90 inhibitors” (Eur J Med Chem, 2014).
The source made the active and inactive calls. The calls are words filed in the database; no cut-off is given here.

Legend:
[1] = target: Heat shock protein HSP 90-alpha (Homo sapiens, UniProt P07900); assay: Displacement of GM-FTC from Hsp90-alpha (unknown origin) after 4 hrs by fluorescence polarization assay
[2] = test system: NCI-H460; assay: Cytotoxicity against human NCI-H460 cells assessed as growth inhibition after 72 hrs by sulforhodamine B assay; type: functional, cell-based; details: NCI-H460, 72 h
Procedure, shortened: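 Log-phase NCI-H460 cells seeded, drug added 24 h later, exposed 72 h. Survival read by sulforhodamine B staining. IC50 fitted by curve analysis as the concentration halving cell number relative to untreated controls.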

[3] = test system: K562; assay: Induction of apoptosis in human K562 cells assessed as hypoploid nuclei accumulated in sub-G0-G1 phase after 72 hrs by propidium iodide staining-based fluorescence microscopic analysis; details: K562, 72 h
[4] = test system: K562; assay: Cell cycle arrest in human K562 cells assessed as reduction of S phase fraction at 75 uM after 24 hrs by propidium iodide staining-based flow cytometric analysis; type: functional
Procedure, shortened: (§1)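 K562 cells exposed for 24 h, then washed once in ice-cold PBS. Resuspended at 1×10^6 cells/mL in a hypotonic solution of propidium iodide in 0.1% sodium citrate with 0.03% (v/v) Nonidet P-40 for 30 min. Filtered through nylon cloth, then single-parameter DNA fluorescence histograms read by flow cytometry. Cell-cycle phase distribution obtained by modelling, with untreated cells as control.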

[5] = test system: K562; assay: Cytotoxicity against human K562 cells assessed as growth inhibition after 72 hrs by trypan blue exclusion assay; type: functional, cell-based; details: for IC50: K562, 72 h
Procedure, shortened: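 K562 cells, 2×10^5 per well in 1 mL complete medium, exposed to a range of drug concentrations. Cells stained with trypan blue and counted on a hemocytometer; dye-uptaking cells scored nonviable. Viable count expressed as percent of control proliferation; IC50 is the concentration giving 50% growth inhibition. Methods give 48 h incubation, table footnote 72 h exposure.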

[6] = test system: K562; assay: Cell cycle arrest in human K562 cells assessed as accumulation at G1 phase at 75 uM after 24 hrs by propidium iodide staining-based flow cytometric analysis; type: functional; procedure, shortened: as §1
[7] = test system: K562; assay: Cell cycle arrest in human K562 cells assessed as accumulation at G1 phase at 10 uM after 24 hrs by propidium iodide staining-based flow cytometric analysis; type: functional; procedure, shortened: as §1
[8] = test system: K562; assay: Cell cycle arrest in human K562 cells assessed as reduction of S phase fraction at 10 uM after 24 hrs by propidium iodide staining-based flow cytometric analysis; type: functional; procedure, shortened: as §1
[9] = test system: K562; assay: Cell cycle arrest in human K562 cells assessed as accumulation at G1 phase at 1 uM after 24 hrs by propidium iodide staining-based flow cytometric analysis; type: functional; procedure, shortened: as §1
[10] = test system: K562; assay: Cell cycle arrest in human K562 cells assessed as reduction of S phase fraction at 1 uM after 24 hrs by propidium iodide staining-based flow cytometric analysis; type: functional; procedure, shortened: as §1

Row | Structure (SMILES) | IC50 [1] | IC50 [2] | also measured
1 | CC(C)c1cc(C(=O)N2CCc3onc(C(=O)NCCCl)c3C2)c(O)cc1O | 34 nM | 200 nM | –
2 | COC(=O)c1noc2c1CN(C(C)=O)CC2 | > 100000 nM | > 1000 nM | –
3 | CCNC(=O)c1noc2c1CN(Cc1cc(Cl)c(O)cc1O)CC2 | 1400 nM | > 20000 nM | –
4 | CCNC(=O)c1noc2c1CN(C(=O)c1ccc(O)cc1O)CC2 | 1200 nM | > 20000 nM | –
5 | CCOC(=O)c1noc2c1CN(C(=O)c1ccc(O)cc1O)CC2 | 3900 nM | > 20000 nM | –
6 | CCNC(=O)c1noc2c1CN(C(=O)c1cc(Cl)c(O)cc1O)CC2 | 110 nM | 9700 nM | AC50 [3]: > 100000 nM; Activity [4]: Active; growth inhibition (GI) [5]: Dose-dependent effect; IC50 [5]: 32600 nM; Activity [6]: Active
7 | CCNC(=O)c1noc2c1CN(C(=O)Nc1cc(C(C)C)c(O)cc1O)CC2 | > 100000 nM | > 1000 nM | –
8 | CCNC(=O)c1noc2c1CN(C(=O)c1cc(C(C)C)c(O)cc1O)CC2 | 29 nM | 450 nM | AC50 [3]: 5400 nM; Activity [7]: Active; Activity [8]: Active; growth inhibition (GI) [5]: Dose-dependent effect; IC50 [5]: 720 nM
9 | CCNC(=O)c1noc2c1CN(C(=O)Nc1cc(Cl)c(O)cc1O)CC2 | > 100000 nM | > 1000 nM | –
10 | CC(C)c1cc(C(=O)N2CCc3onc(C(=O)NCCN4CCOCC4)c3C2)c(O)cc1O | 54 nM | 190 nM | –
11 | CCOC(=O)c1noc2c1CN(C(=O)c1cc(Cl)c(O)cc1O)CC2 | 160 nM | > 20000 nM | –
12 | CC(C)c1cc(C(=O)N2CCc3onc(C(=O)NC4CCCC4)c3C2)c(O)cc1O | 68 nM | 900 nM | –
13 | CCNC(=O)c1noc2c1CN(C(=O)c1cc(C(C)C)c(OC(C)=O)cc1OC(C)=O)CC2 | – | 230 nM | –
14 | CCOC(=O)c1noc2c1CN(C(=O)c1cc(C(C)C)c(O)cc1O)CC2 | 100 nM | 870 nM | –
15 | C=CCNC1=C2C[C@@H](C)C[C@H](OC)[C@H](O)[C@@H](C)/C=C(\C)[C@H](OC(N)=O)[C@@H](OC)/C=C\C=C(/C)C(=O)NC(=CC1=O)C2=O [TANESPIMYCIN] | – | – | AC50 [3]: 3100 nM; Activity [9]: Active; IC50 [5]: 150 nM; Activity [10]: Active
